The subject of assay [1] is HepG2. The assay can be described thus: Induction of apoptosis in human HepG2 cells incubated for 24 hrs by annexin V-FITC and PI staining based flow cytometry analysis. Format: functional, cell-based. Particulars: dose 1-4 µM. In short, it runs like this:
(§1)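 Cells seeded at 2×10^5 per well and treated 24 h with 1.0, 2.0 or 4.0 µM, or DMSO. Harvested, washed twice in cold PBS, resuspended at 1×10^5 cells/mL in buffer. Stained with Annexin V-FITC plus propidium iodide for 15 min at room temperature in the dark, then analysed by flow cytometry.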
(In general: In flow cytometry, cells or beads pass a laser one at a time.)

Assay [2] deals with RAW264.7. The assay can be described thus: Antiinflammatory activity against mouse RAW264.7 cells assessed as LPS-induced IL-6 at 5 uM pretreated for 2 hrs followed by LPS stimulation and measured after 22 hrs by ELISA relative to control (reference value: 0 %). It is filed as functional. To be noted: time 24 hrs. Background: An ELISA detects its analyte on a solid surface through an enzyme-linked reagent.

Assay [3] concerns HepG2. The assay can be described thus: Induction of apoptosis in human HepG2 cells assessed as late apoptotic cells at 1 uM incubated for 24 hrs by annexin V-FITC and PI staining based flow cytometry analysis (reference value: 4.8 %). Format: functional. In short, it runs like this: as §1
For assay [4], the system named is HepG2. The assay can be described thus: Induction of apoptosis in human HepG2 cells assessed as increase in Bax expression incubated for 24 hrs by Western blot analysis. It is filed as functional, cell-based. Particulars: dose 1-4 µM. The method in brief:
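HepG2 exposed to 1.0, 2.0 or 4.0 µM for 24 h. Lysates separated by electrophoresis and blotted onto nitrocellulose. Probed overnight at 4 °C with anti-Bcl-2, anti-BAX or anti-cleaved caspase-3, then 2 h at room temperature with anti-mouse/rabbit IgG. ECL detection, GAPDH as loading control; quantified from more than three separate experiments.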

Assay [5] relates to HepG2. The assay can be described thus: Inhibition of NF-kappaB in human HepG2 cells assessed as reduction in TNFalpha-induced p65 nuclear translocation at 4 uM pretreated with LPS for 15 mins followed by compound addition and measured after 2 hrs by DAPI staining based fluorescence microscopy. It is filed as cell-based. To be noted: time 135.0 min, in the assay text read “pretreated with TNF-alpha” for “pretreated with LPS”. In short, it runs like this:
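HepG2 exposed to TNF-α (10 ng/mL) for 15 min, then 4.0 µM compound for 2 h. Fixed at room temperature and blocked with 3% BSA. Anti-p65 (1:200) overnight at 4 °C, then secondary (1:200) for 30 min at room temperature. Nuclei stained with DAPI; p65 location imaged on a high-content fluorescence system. Repeated three times.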

The subject of assay [6] is RAW264.7. The assay can be described thus: Inhibition of NF-kappaB in mouse RAW264.7 cells assessed as reduction in LPS-induced JNK phosphorylation at 1 to 4 uM incubated for 1 hr followed by LPS stimulation and measured after 30 mins by Western blot analysis. To be noted: dose 1-4 µM. It is filed as cell-based. The method in brief: (§2)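 RAW264.7 incubated 1 h with compound (1.0, 2.0, 4.0 µM), then LPS 1.0 µg/mL for 30 min before extraction. Lysates blotted to nitrocellulose and probed overnight at 4 °C for total and phospho forms of p65, IκBα, Akt, ERK1/2, JNK and p38; secondary antibody 2 h at room temperature. ECL detection, normalized to GAPDH, mean ± SD of triplicate tests.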

The test system of assay [7] is SMMC-7721. The assay can be described thus: Induction of apoptosis in human SMMC-7721 cells assessed as early apoptotic cells at 1 uM incubated for 24 hrs by annexin V-FITC and PI staining based flow cytometry analysis (reference value: 0.3 %). It is filed as functional. The method in brief:
as §1

For assay [8], the system named is RAW264.7. The assay can be described thus: Inhibition of NF-kappaB in mouse RAW264.7 cells assessed as reduction in LPS-induced Akt phosphorylation at 1 to 4 uM incubated for 1 hr followed by LPS stimulation and measured after 30 mins by Western blot analysis. It is filed as cell-based. Particulars: dose 1-4 µM. The method in brief:
as §2
In general terms: In western blotting, separated proteins are transferred to a membrane and probed.

The subject of assay [9] is SMMC-7721. The assay can be described thus: Cytotoxicity against human SMMC-7721 cells assessed as reduction in cell viability incubated for 24 hrs by MTT assay. Format: functional, cell-based. Particulars: SMMC-7721, 24 h. In short, it runs like this: (§3)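 Cells kept at 37 °C in 5% CO₂. HepG2 grown in DMEM with 10% serum; HHL-5, LO2 and SMMC-7721 in 1640 medium with 10% serum. Seeded, grown 24 h, then exposed 24 h to 10, 5, 2.5, 1.25, 0.625 and 0.3125 µg/mL. MTT (5 mg/mL) added for 4 h at 37 °C; formazan dissolved in DMSO, OD read at 570 nm. IC50 averaged from three replicates.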

In assay [10] the test system is SMMC-7721. The assay can be described thus: Induction of apoptosis in human SMMC-7721 cells assessed as viable cells at 1 uM incubated for 24 hrs by annexin V-FITC and PI staining based flow cytometry analysis (reference value: 93.3 %). It is filed as functional. Particulars: read-out: Activity. In short, it runs like this: as §1
The nature of assay [11]: Cytotoxicity against human HHL-5 cells assessed as reduction in cell viability incubated for 24 hrs by MTT assay. To be noted: HHL-5, 24 h. Format: cell-based. In short, it runs like this:
as §3

For assay [12], the system named is HepG2. The assay can be described thus: Induction of apoptosis in human HepG2 cells assessed as late apoptotic cells at 4 uM incubated for 24 hrs by annexin V-FITC and PI staining based flow cytometry analysis (reference value: 4.8 %). It is filed as functional. In short, it runs like this:
as §1

Assay [13] deals with HepG2. The assay can be described thus: Induction of apoptosis in human HepG2 cells assessed as viable cells at 1 uM incubated for 24 hrs by annexin V-FITC and PI staining based flow cytometry analysis (reference value: 94.2 %). Format: functional. To be noted: read-out: Activity. The method in brief:
as §1

Assay [14] relates to SMMC-7721. The assay can be described thus: Induction of apoptosis in human SMMC-7721 cells assessed as viable cells at 4 uM incubated for 24 hrs by annexin V-FITC and PI staining based flow cytometry analysis (reference value: 93.3 %). It is filed as functional. Particulars: read-out: Activity. The method in brief: as §1
In assay [15] the test system is SMMC-7721. The assay can be described thus: Induction of apoptosis in human SMMC-7721 cells assessed as necrotic cells at 4 uM incubated for 24 hrs by annexin V-FITC and PI staining based flow cytometry analysis (reference value: 1 %). It is filed as functional. The method in brief:
as §1

For assay [16], the system named is SMMC-7721. The assay can be described thus: Induction of apoptosis in human SMMC-7721 cells incubated for 24 hrs by annexin V-FITC and PI staining based flow cytometry analysis. It is filed as functional, cell-based. To be noted: dose 1-4 µM. In short, it runs like this: as §1
Assay [17] relates to SMMC-7721. The assay can be described thus: Induction of apoptosis in human SMMC-7721 cells assessed as late apoptotic cells at 4 uM incubated for 24 hrs by annexin V-FITC and PI staining based flow cytometry analysis (reference value: 5.4 %). It is filed as functional. In short, it runs like this:
as §1

Assay [18] deals with SMMC-7721. The assay can be described thus: Induction of apoptosis in human SMMC-7721 cells assessed as late apoptotic cells at 1 uM incubated for 24 hrs by annexin V-FITC and PI staining based flow cytometry analysis (reference value: 5.4 %). Format: functional. In short, it runs like this:
as §1

Assay [19] has as its system RAW264.7. The assay can be described thus: Inhibition of NF-kappaB in mouse RAW264.7 cells assessed as reduction in LPS-induced p65 nuclear translocation at 4 uM pretreated with LPS for 15 mins followed by compound addition and measured after 2 hrs by DAPI staining based fluorescence microscopy. Particulars: time 135.0 min.
For assay [20], the system named is SMMC-7721. The assay can be described thus: Induction of apoptosis in human SMMC-7721 cells assessed as early apoptotic cells at 4 uM incubated for 24 hrs by annexin V-FITC and PI staining based flow cytometry analysis (reference value: 0.3 %). It is filed as functional. In short, it runs like this: as §1
Assay [21] relates to RAW264.7. The assay can be described thus: Inhibition of NF-kappaB in mouse RAW264.7 cells assessed as reduction in LPS-induced p65 phosphorylation incubated for 1 hr followed by LPS stimulation and measured after 30 mins by Western blot analysis. It is filed as cell-based. To be noted: dose 1-4 µM. In short, it runs like this:
as §2

Assay [22] has as its system L02. The assay can be described thus: Cytotoxicity against human L02 cells assessed as reduction in cell viability incubated for 24 hrs by MTT assay. Format: cell-based. To be noted: L02, 24 h. In short, it runs like this:
as §3

The subject of assay [23] is SMMC-7721. The assay can be described thus: Induction of apoptosis in human SMMC-7721 cells assessed as necrotic cells at 1 uM incubated for 24 hrs by annexin V-FITC and PI staining based flow cytometry analysis (reference value: 1 %). Format: functional. In short, it runs like this: as §1

A word on the inhibition: it is how much of the control response was suppressed. What is called IC50 is the midpoint of a concentration-inhibition curve.

Molecules are shown by their SMILES. Calls of active or inactive are those of the source. The rule behind the calls is not given here.

Turning to `Cl.NC1=NC(c2cccc(F)c2)C2=C(N1)/C(=C/c1cccc(F)c1)CN(S(=O)(=O)c1ccc(C(F)(F)F)cc1)C2` (stereo not drawn), the Activity result is “Dose-dependent effect” in assay [1]; 10.5% in assay [3]; “Dose-dependent effect” in assay [4]; 3.2% in assay [7]; 18.5% in assay [12]; 12.9% in assay [15]. The Activity entry in [16] is “Dose-dependent effect”; in [17], 9.2%; in assay [18], 15.1%; in assay [20] it was 11.4%; in [23], 0.7%. Also, in assay [2], the inhibition at 5 µM is 86.8%. Besides, the inhibition result in [5], in assay [6], in assay [8] and in assay [19] was “Active” in each case. Besides, the concentration for half-maximal inhibition (IC50) in assay [9] was found to be 2.4 µM; in assay [11], 28.8 µM; in [22] it was 35.2 µM. The results for the viability at 1 µM in [10] and in assay [13] were 80.8% and 35.3%, respectively. The viability at 4 µM in assay [14] stood at 66.5%. For the same molecule, the inhibition entry in assay [21] is “Dose-dependent effect”.

The record behind these values is ChEMBL document CHEMBL4680257, “Discovery of novel NF-кB inhibitor based on scaffold hopping: 1,4,5,6,7,8-hexahydropyrido[4,3-d]pyrimidine” (Eur J Med Chem, 2020).
